For experiment [1], the target named is T1, Tyrosine-protein kinase receptor UFO (Homo sapiens, UniProt P30530).
T1 sequence (P30530 whole entry): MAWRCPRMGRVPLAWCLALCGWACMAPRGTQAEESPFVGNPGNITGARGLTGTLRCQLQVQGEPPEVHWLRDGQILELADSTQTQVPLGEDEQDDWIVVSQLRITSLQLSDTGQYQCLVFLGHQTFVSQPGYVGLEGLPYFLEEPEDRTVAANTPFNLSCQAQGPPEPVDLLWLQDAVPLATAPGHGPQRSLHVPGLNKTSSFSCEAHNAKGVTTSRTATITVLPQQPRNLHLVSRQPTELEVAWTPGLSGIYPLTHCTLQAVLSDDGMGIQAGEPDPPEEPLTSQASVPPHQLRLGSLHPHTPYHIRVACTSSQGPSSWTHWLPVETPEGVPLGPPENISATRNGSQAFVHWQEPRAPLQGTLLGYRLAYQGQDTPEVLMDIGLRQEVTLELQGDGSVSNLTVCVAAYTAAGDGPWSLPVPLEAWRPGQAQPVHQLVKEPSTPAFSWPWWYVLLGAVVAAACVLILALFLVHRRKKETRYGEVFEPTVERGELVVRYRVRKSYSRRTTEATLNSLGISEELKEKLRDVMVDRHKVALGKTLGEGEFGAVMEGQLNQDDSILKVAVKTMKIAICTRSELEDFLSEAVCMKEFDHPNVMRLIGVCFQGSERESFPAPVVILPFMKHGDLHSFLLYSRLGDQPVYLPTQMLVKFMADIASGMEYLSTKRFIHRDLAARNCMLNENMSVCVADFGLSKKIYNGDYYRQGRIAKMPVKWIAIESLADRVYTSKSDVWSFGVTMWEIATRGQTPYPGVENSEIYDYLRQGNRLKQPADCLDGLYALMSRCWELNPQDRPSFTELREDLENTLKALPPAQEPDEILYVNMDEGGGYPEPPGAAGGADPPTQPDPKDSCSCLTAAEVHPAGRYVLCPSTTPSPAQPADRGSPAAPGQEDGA
Nature of the experiment: Inhibition of AXL (unknown origin) phosphorylation after 1 hr by ELISA.

Experiment [2] has as its target Tyrosine-protein kinase receptor UFO (Homo sapiens) (UniProt P30530). Nature of the experiment: Inhibition of AXL (unknown origin) using fluorescence labeled peptide as substrate at 10 uM by IMAP assay relative to control. Put shortly:
(§1)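 IMAP fluorescence-polarization kinase assay at 10 µmol/L compound, run in triplicate by a contract lab. A fluorescently labeled substrate peptide is phosphorylated, then nanoparticles carrying trivalent metal bind the phosphopeptide and slow its rotation. Read-out is fluorescence polarization, expressed as percent inhibition.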

Experiment [3] has the same target. Nature of the experiment: Inhibition of AXL (unknown origin) using biotinylated peptide as substrate at 10 uM by TR-FRET assay relative to control.
Experiment [4] addresses T2, Hepatocyte growth factor receptor (Homo sapiens, UniProt P08581). Nature of the experiment: Inhibition of c-MET (unknown origin) using fluorescence labeled peptide as substrate at 10 uM by IMAP assay relative to control. Put shortly: as §1
The target of experiment [5] is T2, Hepatocyte growth factor receptor. Briefly: Inhibition of c-MET (unknown origin) using biotinylated peptide as substrate at 10 uM by TR-FRET assay relative to control.
Experiment [6] concerns the target T3, Proto-oncogene tyrosine-protein kinase Src (Homo sapiens, UniProt P12931). Briefly: Inhibition of SRC (unknown origin) using fluorescence labeled peptide as substrate at 10 uM by IMAP assay relative to control. Put shortly:
as §1

Experiment [7] addresses T3, Proto-oncogene tyrosine-protein kinase Src. Nature of the experiment: Inhibition of SRC (unknown origin) using biotinylated peptide as substrate at 10 uM by TR-FRET assay relative to control.
The target of experiment [8] is Mast/stem cell growth factor receptor Kit (Homo sapiens) (UniProt P10721). Briefly: Inhibition of cKIT (unknown origin) using fluorescence labeled peptide as substrate at 10 uM by IMAP assay relative to control. Put shortly: as §1
For experiment [9] the target is unchanged. Nature of the experiment: Inhibition of cKIT (unknown origin) using biotinylated peptide as substrate at 10 uM by TR-FRET assay relative to control.
The target in experiment [10] is Angiopoietin-1 receptor (Homo sapiens) (UniProt Q02763). Nature of the experiment: Inhibition of TIE2 (unknown origin) using fluorescence labeled peptide as substrate at 10 uM by IMAP assay relative to control. Put shortly:
as §1

Experiment [11] has the same target. Briefly: Inhibition of TIE2 (unknown origin) using biotinylated peptide as substrate at 10 uM by TR-FRET assay relative to control.
Experiment [12] has as its target Platelet-derived growth factor receptor beta (Homo sapiens) (UniProt P09619). Briefly: Inhibition of PDGFRbeta (unknown origin) using fluorescence labeled peptide as substrate at 10 uM by IMAP assay relative to control. The method in brief:
as §1

Experiment [13] has the same target. Nature of the experiment: Inhibition of PDGFRbeta (unknown origin) using biotinylated peptide as substrate at 10 uM by TR-FRET assay relative to control.
Experiment [14] concerns the target T4, Aurora kinase A (Homo sapiens) (UniProt O14965).
T4 sequence (whole entry): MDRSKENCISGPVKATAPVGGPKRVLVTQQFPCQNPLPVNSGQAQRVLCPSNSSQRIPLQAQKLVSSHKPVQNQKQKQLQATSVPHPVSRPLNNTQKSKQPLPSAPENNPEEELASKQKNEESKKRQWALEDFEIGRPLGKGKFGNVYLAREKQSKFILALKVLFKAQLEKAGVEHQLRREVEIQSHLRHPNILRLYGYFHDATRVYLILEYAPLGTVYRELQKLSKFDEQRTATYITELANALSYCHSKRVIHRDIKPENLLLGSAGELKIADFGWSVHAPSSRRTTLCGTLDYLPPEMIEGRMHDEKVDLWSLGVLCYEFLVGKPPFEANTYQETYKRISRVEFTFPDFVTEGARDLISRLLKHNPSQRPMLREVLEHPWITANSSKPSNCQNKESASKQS
Briefly: Inhibition of AurA (unknown origin) using fluorescence labeled peptide as substrate at 10 uM by IMAP assay relative to control. Put shortly:
as §1

The target of experiment [15] is T4, Aurora kinase A (Homo sapiens). Briefly: Inhibition of AurA (unknown origin) using biotinylated peptide as substrate at 10 uM by TR-FRET assay relative to control.
Experiment [16] has as its target Vascular endothelial growth factor receptor 2 (Homo sapiens) (UniProt P35968). Nature of the experiment: Inhibition of VEGFR2 (unknown origin) using fluorescence labeled peptide as substrate at 10 uM by IMAP assay relative to control. Put shortly: as §1
For experiment [17], the target named is T1, Tyrosine-protein kinase receptor UFO. Nature of the experiment: Inhibition of AXL (unknown origin).
Experiment [18] deals with T3, Proto-oncogene tyrosine-protein kinase Src. Briefly: Inhibition of SRC (unknown origin).
For experiment [19], the target named is T2, Hepatocyte growth factor receptor. Nature of the experiment: Inhibition of c-MET (unknown origin).
For experiment [20], the target named is Epidermal growth factor receptor (Homo sapiens, UniProt P00533). Nature of the experiment: Inhibition of wild type EGFR (unknown origin).
In experiment [21] the test system is MDA-MB-231. Briefly: Anti-invasive activity against human MDA-MB-231 cells up to 3 uM after 5 hrs by matrigel assay. The experiment is classed as functional, cell-based. Put shortly:
(§2)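 MDA-MB-231 cells (7000/well) seeded on polymerized 3 mg/mL Matrigel (set ≥16 h at 37°C) in serum-free medium; inhibitor added at seeding, aggregates forming over 5 h.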

Experiment [22] relates to MDA-MB-231. Briefly: Antimigratory activity against human MDA-MB-231 cells assessed as inhibition of large cell aggregate formation after 5 hrs by matrigel assay. The experiment is classed as functional, cell-based. The following applies: MDA-MB-231, 5 h. Put shortly: as §2
A short description of experiment [23]: Ratio of IC50 for antimigratory activity against human MDA-MB-231 cells after 3.5 hrs by microscopy based Boyden chamber assay to IC50 for inhibition of AXL (unknown origin).

pIC50: −log10 of the molar value. The source made the active and inactive calls. The rule behind the calls is not given here. Where only a bound is given, the exact number is not on record here.

Sequence of Mast/stem cell growth factor receptor Kit (Homo sapiens) (P10721 whole entry): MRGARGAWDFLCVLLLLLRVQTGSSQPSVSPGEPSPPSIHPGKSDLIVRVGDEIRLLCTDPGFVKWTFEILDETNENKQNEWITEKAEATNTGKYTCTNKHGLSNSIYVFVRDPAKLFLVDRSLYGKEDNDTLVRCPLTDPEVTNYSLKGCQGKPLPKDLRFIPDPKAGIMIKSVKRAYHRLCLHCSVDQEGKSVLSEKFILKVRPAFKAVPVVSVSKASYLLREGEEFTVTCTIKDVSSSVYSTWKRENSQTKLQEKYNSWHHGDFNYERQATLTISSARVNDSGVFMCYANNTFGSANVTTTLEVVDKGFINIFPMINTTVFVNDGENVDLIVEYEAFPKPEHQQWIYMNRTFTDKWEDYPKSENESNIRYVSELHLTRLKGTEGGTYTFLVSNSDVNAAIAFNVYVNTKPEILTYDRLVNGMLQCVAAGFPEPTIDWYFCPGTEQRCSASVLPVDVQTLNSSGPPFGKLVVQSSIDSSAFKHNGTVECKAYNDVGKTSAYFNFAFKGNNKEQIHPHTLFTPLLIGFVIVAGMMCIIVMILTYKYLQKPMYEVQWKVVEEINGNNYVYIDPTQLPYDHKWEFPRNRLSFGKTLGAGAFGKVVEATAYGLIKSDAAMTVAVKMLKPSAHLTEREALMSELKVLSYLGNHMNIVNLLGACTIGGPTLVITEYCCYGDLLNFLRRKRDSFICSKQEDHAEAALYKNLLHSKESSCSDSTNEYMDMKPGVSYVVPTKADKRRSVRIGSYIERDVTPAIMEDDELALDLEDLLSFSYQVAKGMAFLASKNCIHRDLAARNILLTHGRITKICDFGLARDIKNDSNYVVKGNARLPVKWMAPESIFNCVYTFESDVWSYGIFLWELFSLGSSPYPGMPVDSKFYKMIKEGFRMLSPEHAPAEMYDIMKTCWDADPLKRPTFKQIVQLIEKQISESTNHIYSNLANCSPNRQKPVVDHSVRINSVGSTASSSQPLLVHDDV
Sequence of Epidermal growth factor receptor (P00533 whole entry): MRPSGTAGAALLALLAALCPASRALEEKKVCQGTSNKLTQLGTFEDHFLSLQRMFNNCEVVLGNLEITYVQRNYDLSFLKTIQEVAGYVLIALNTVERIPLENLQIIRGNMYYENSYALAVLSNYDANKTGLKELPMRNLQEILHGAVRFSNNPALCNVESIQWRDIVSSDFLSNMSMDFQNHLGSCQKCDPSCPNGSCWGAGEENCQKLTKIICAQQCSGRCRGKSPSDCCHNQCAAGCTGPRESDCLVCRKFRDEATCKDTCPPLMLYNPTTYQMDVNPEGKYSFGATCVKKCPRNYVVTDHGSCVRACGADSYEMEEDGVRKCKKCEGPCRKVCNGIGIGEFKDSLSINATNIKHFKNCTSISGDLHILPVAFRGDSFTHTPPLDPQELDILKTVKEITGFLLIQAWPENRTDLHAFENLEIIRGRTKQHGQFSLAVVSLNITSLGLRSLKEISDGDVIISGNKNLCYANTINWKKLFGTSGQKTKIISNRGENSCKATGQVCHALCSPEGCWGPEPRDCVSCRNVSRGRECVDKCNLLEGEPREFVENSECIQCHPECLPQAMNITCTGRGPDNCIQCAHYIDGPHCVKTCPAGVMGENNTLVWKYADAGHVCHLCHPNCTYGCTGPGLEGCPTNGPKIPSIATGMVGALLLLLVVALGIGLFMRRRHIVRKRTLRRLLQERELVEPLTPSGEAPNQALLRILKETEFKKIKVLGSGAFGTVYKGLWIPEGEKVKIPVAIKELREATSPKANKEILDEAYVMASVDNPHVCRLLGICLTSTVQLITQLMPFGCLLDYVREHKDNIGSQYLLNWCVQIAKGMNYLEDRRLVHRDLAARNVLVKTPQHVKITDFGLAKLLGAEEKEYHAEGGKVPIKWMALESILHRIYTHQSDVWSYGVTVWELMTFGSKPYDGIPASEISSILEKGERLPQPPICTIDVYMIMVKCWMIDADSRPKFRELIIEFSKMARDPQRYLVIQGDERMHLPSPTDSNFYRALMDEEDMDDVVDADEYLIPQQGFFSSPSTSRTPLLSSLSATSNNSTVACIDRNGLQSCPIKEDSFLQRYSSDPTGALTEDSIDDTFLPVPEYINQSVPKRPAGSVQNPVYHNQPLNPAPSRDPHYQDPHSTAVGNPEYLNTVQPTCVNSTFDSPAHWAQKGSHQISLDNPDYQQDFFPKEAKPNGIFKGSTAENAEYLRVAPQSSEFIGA
Sequence of Angiopoietin-1 receptor (Homo sapiens) (Q02763 whole entry): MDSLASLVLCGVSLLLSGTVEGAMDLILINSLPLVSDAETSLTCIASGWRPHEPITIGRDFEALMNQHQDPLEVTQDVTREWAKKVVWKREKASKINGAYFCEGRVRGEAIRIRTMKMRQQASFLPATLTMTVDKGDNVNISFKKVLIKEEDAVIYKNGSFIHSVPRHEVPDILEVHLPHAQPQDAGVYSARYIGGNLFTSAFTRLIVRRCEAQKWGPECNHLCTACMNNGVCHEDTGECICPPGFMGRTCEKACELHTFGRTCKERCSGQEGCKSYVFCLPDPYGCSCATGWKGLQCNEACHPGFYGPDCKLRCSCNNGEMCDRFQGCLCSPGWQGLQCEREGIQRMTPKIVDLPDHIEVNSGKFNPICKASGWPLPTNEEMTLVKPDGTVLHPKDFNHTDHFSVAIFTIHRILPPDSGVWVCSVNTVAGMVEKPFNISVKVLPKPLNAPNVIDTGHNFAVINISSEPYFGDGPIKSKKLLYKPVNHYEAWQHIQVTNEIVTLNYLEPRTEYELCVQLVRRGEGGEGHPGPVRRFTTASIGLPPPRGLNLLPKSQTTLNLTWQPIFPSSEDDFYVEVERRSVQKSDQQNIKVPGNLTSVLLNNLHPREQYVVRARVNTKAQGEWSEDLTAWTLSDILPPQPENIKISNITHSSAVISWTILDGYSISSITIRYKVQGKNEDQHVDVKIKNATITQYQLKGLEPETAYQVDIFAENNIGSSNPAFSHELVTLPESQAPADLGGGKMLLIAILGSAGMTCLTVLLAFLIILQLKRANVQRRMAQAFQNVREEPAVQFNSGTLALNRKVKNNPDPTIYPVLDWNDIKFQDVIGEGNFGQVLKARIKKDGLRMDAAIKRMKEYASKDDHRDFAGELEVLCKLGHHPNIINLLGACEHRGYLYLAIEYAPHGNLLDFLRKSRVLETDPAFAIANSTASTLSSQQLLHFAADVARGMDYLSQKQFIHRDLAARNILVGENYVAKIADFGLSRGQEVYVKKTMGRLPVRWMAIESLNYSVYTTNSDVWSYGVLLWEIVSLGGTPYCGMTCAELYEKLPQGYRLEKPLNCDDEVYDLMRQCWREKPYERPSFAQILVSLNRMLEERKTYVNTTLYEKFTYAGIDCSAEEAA
Sequence of Vascular endothelial growth factor receptor 2 (Homo sapiens) (P35968 whole entry): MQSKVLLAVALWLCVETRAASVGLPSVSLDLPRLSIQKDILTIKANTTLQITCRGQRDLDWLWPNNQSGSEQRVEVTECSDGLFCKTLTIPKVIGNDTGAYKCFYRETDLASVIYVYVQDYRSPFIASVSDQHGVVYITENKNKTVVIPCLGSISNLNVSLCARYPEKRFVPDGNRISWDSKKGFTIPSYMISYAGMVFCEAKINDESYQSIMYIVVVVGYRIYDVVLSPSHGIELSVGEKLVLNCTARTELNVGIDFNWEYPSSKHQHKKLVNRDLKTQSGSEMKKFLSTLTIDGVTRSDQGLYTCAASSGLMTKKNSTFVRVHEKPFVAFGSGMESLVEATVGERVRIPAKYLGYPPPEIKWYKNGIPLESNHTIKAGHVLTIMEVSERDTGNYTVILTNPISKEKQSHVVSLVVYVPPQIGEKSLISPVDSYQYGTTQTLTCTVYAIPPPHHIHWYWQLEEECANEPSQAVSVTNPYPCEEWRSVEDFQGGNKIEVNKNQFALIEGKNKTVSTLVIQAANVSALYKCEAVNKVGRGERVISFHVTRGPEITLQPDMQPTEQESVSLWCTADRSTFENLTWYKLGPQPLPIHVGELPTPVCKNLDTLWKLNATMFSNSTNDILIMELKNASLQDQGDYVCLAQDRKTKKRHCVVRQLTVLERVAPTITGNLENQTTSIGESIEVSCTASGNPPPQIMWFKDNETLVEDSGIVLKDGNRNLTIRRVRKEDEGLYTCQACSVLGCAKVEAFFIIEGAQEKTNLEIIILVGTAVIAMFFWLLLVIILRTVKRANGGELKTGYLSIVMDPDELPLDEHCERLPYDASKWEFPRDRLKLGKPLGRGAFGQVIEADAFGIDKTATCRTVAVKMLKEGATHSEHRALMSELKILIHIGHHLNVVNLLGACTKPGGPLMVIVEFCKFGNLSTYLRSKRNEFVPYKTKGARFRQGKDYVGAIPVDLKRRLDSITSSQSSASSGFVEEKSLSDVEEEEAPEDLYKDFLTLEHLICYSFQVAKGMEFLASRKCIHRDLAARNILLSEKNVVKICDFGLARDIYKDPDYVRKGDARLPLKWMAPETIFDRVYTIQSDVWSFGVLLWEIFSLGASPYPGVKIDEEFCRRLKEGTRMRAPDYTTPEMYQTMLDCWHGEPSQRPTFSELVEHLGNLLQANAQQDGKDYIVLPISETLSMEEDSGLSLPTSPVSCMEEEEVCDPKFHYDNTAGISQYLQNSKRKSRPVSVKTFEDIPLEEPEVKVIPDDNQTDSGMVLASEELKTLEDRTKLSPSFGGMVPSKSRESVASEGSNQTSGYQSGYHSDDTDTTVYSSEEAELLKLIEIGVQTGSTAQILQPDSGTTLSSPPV

As for `COc1cc2c(Oc3ccc(NS(=O)(=O)c4cc(F)ccc4F)cc3F)ccnc2cc1OCCCN1CCN(C)CC1`, the pIC50 in [1] was 7.57; in experiment [17], 7.57; in [18], 7.06; in experiment [19] it was 6.45; in [20] it was 6.83; in the experiment on MDA-MB-231 [22] it was 6.80. The Efficacy in experiment [2], in experiment [3], in experiment [4], in experiment [5], in experiment [6] and in [7] was 83 to 100% each time. The Efficacy in experiment [8], in [9], in [10], in experiment [11], in experiment [12] and in [13] was 83 to 100% each time. Moreover, the Efficacy in [14], in experiment [15] and in experiment [16] was 83 to 100% throughout. In addition, the inhibition result with MDA-MB-231 [21] is “Active”. For the same compound, the “Ratio IC50” value in experiment [23] is on record as more than 50.

Take `COc1cc2c(Oc3ccc(NS(=O)(=O)c4ccccc4C(F)(F)F)cc3F)ccnc2cc1OCCCN1CCN(C)CC1`: the pIC50 is 7.68 in [1]; 7.68 in [17]; 6.26 in experiment [18]; 6.31 in experiment [19]; 6.55 in experiment [20]; 6.80 in the experiment on MDA-MB-231 [22]. The Efficacy in [2], in [3], in experiment [4], in experiment [5], in [6] and in [7] was 83 to 100% each time. Besides, the Efficacy in experiment [8], in experiment [9], in [10], in [11], in experiment [12] and in experiment [13] was 83 to 100% throughout. Moreover, the Efficacy in experiment [14], in experiment [15] and in [16] was 83 to 100% throughout. In addition, the inhibition entry with MDA-MB-231 [21] is “Active”. Also, the “Ratio IC50” value in [23] was more than 50.

`COc1cc2c(Oc3ccc(NS(=O)(=O)c4cc(F)ccc4F)cc3F)ccnc2cc1OCCCN1CCCC(C)C1` (configuration not stated): the pIC50 in [1] is 7.55; in experiment [17] it was 7.55; in experiment [18] it was 6.95; in experiment [19], 5.88; in [20], 5.95; in the experiment with MDA-MB-231 [22], 6.73. Moreover, the Efficacy in [2], in experiment [3], in experiment [4], in [5], in [6] and in [7] was 83 to 100% throughout. For the same compound, the Efficacy in [8], in [9], in experiment [10], in [11], in experiment [12] and in experiment [13] was 83 to 100% in each case. The Efficacy in experiment [14], in experiment [15] and in [16] was 83 to 100% each time. The inhibition result in the experiment on MDA-MB-231 [21] is “Active”. The “Ratio IC50” value in experiment [23] is listed as more than 50.

With `COc1cc2c(Oc3ccc(NS(=O)(=O)c4c(F)cccc4F)cc3F)ccnc2cc1OCCCN1CCN(C)CC1`, the negative-log IC50 (pIC50) in experiment [1] is 7.46; in [17], 7.46; in [18], 7.36; in experiment [19], 6.90; in experiment [20], 6.75; in the experiment on MDA-MB-231 [22], 6.81. Besides, the Efficacy in [2], in [3], in experiment [4], in [5], in experiment [6] and in [7] was 83 to 100% in each case. Also, the Efficacy in [8], in experiment [9], in experiment [10], in experiment [11], in experiment [12] and in experiment [13] was 83 to 100% throughout. Further, the Efficacy in [14], in experiment [15] and in experiment [16] was 83 to 100% throughout. Also, the inhibition entry in the experiment on MDA-MB-231 [21] was “Active”. In addition, in experiment [23], the “Ratio IC50” value is reported as more than 50.
